# Compound activity from PubChem.
# Most compounds without a hit are left out; they make up all but 1.3% or so of the library.
# Xi reactivation = X-chromosome reactivation activator; activation, % at 7.58 µM; XiGFP mouse fibroblasts, % GFP-positive cells imaging, 3 d; cells co-treated with 5-aza-dC sensitizer; scaled so ellipticine positive control = 100%; 360,000 tested, 0.055% active;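 active means mean normalized replicate activation at least 10% and every replicate at or above 10%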;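 further: 0% = median of on-plate neutral control wells and 100% = ellipticine 6 µM median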
#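 Material: XiGFP fibroblasts, SV40-immortalized; Buffer or medium: DMEM containing 5-aza-dC; Compound dosing: single point; Times: 3 days compound exposure.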
# Rpn11 inh = Rpn11 (human) deubiquitinase inhibition; AID 588493; 360,000 tested, 0.59% active; inhibition, % at 20 µM; human 26S proteasome, Ub4-pepOG fluorescence polarization; 20S core pre-blocked with epoxomicin;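 active means inhibition at 20 µM, scaled to each plate's controls, above about 33%, limit read from the data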
# Target sequence (O00487 whole entry, looked up): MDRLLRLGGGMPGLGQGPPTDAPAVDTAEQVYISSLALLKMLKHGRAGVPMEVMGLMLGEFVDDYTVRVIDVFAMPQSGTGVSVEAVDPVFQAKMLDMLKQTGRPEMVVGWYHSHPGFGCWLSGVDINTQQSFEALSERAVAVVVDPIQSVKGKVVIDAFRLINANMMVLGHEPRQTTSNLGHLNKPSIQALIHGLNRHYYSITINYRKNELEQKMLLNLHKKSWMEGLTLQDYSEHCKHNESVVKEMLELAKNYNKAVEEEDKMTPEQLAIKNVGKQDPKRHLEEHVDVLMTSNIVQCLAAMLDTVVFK
# CSN inh = CSN deneddylation inhibition. Purified CSN, SCF-Nedd8-OG deneddylation, fluorescence polarization. inhibition, % at 12.5 µM. 360,000 tested, 0.38% active. AID 651999;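 active means pattern-corrected inhibition above about 35%, with an unprinted fluorescence ratio check between 0.5 and 1.5, limit read from the data, passing the limit was not always enough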;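 further: 0% = enzyme with substrate and 100% = substrate without enzyme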
#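 Schedule: reaction 90 min, room temperature / Assay system: HEK293T-derived human Csn5 enzyme / Input: Csn5 at 0.24 nM final / Measure: inhibition of Csn5 cleavage, % / Control set: substrate-only high control, full reaction low control / Technique: fluorescence polarization of the substrate / Buffer or medium: Tris/NaCl/DTT buffer, pH 7.5 / Reagent: SCFSkp2-Nedd8OG substrate at 10 nM final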
# TPT1 inh = inhibitors of Candida albicans tRNA 2'-phosphotransferase TPT1; 300,000 tested, 0.81% active; recombinant caTPT1, FP RNA substrate dephosphorylation; inhibition, % at 5 µM;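 active means inhibition above the mean of all tested compounds plus 3 SD, set per screening campaign, cut at about 24% in these data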;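 further: plate controls were DMSO alone for no effect and ferristatin control at 100 nM for full effect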
# aDG glyco up = alpha-DG glycosylation activation. Pro5-aDG cells, alpha-DG glycosylation AlphaScreen (IIH6); 0% Pro5, 100% B10-LARGE cell signal. activation, % at 10 µM. 360,000 tested, 0.22% active. AID 624168;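 active means activation of at least 8% versus controls, or a plate z-score of at least 8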;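 further: Pro5 are CHO cells carrying HIG-tagged alpha-DG that lacks glycosylation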
# HNF4A DNA FP = change in binding of human HNF4 alpha to DNA | 360,000 tested, 0.3% active | HNF4a-FITC DNA binding, fluorescence polarization, 1 h | activity change, % at 10 µM | P41235 | AID 1224865; in the data active means activity change above about 30%, passing the limit was not always enough
# caTPT1 confirm = confirmation of Candida albicans TPT1 inhibitors. shares compounds with TPT1 inh. recombinant caTPT1, fluorescence polarization, RNase T1 coupled. inhibition, % at 5 µM. 2,400 tested, 74% active. AID 2149;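 active means inhibition above the primary screen limit, the mean inhibition of all tested compounds plus 3 SD, cut at about 25% in these data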
# RNase T1 inh = blocks Aspergillus oryzae RNase T1, a TPT1 counter-screen; shares compounds with TPT1 inh; RNase T1 cleavage, fluorescence polarization, 1536-well; inhibition, % at 5 µM; 2,400 tested, 83% active;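 active means inhibition above the solvent-only control well mean plus 3 SD, limit set per screening run, cut at about 23% in these data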;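 further: plate controls were DMSO wells with enzyme for no effect and wells without RNase T1 for full effect; inhibitors block cleavage so intact labeled substrate keeps polarization high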
# Target sequence (P00651 whole entry, looked up): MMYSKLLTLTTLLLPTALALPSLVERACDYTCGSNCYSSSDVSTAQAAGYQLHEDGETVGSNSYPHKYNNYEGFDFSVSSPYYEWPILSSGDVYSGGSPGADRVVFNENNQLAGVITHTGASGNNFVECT
# Rpn11 inh conf = confirmation of human proteasome Rpn11 inhibitors | shares compounds with Rpn11 inh | inhibition, % at 20 µM | 1,900 tested, 29% active | AID 602318 | purified human 26S proteasome, Ub4-pepOG fluorescence polarization; proteasome pretreated with epoxomicin
# MMP-2 inh = MMP-2 (human) inhibition counter-screen; recombinant MMP-2, FRET peptide cleavage fluorescence; inhibition, % at 20 µM; shares compounds with Rpn11 inh; AID 602330; 1,900 tested, 4% active;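 further: human MMP-2 activated beforehand with APMA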
# Thrombin inh = thrombin (bovine) inhibition counter-screen. shares compounds with Rpn11 inh. bovine thrombin cleavage of Ub4-pepOG, fluorescence polarization. inhibition, % at 20 µM. 1,900 tested, 13% active;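 active means mean inhibition at least 40% at 20 µM, or signal 3 deviations below plate average, so some actives read negative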;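 further: plate controls were thrombin with DMSO for no effect and buffer wells lacking thrombin for full effect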
# HNF4A confirm = change in binding of human HNF4 alpha to DNA, retest | AID 1224897 | shares compounds with HNF4A DNA FP | activity change, % at 12.5 µM | 210 tested, 99% active | HNF4A-FITC DNA binding, fluorescence polarization, 1 h; call rule not given here
# * marks the source's active call; other numbers are inactive results; x = not tested or not shown. Unless noted, no stated cut-off is given here; in the data, active means inhibition above about 40%; inactive means the rest.
SMILES,Xi reactivation,Rpn11 inh,CSN inh,TPT1 inh,aDG glyco up,HNF4A DNA FP,caTPT1 confirm,RNase T1 inh,HNF4A confirm,others
Cc1noc(C)c1NC(=O)Nc1ccc2c(c1)C(=O)N([C@@H](C)CO)C[C@H](C)[C@@H](CN(C)C(=O)NC(C)C)O2,0.2,x,x,x,x,x,x,x,x,
N#CCC(=O)N/N=C/c1ccc(N2N=C(c3ccccc3)CC2c2ccccc2)cc1 (stereo unspecified),3.7,x,39.5*,50.9*,0.4,49.9*,66.6*,78.5*,35.3*,
Cc1onc(-c2ccccc2)c1C(=O)Nc1sccc1C#N,0.2,x,11.8,83.3*,0.3,43.8*,90.8*,98.9*,65.1*,
CC(=O)c1cccc(NC(=O)c2cc(=O)[nH]c3ccccc23)c1,0.0,-6.4,-2.6,1.4,0.2,1.2,x,x,x,
C[C@@H]1CN([C@@H](C)CO)C(=O)Cc2cc(NS(=O)(=O)c3ccccc3)ccc2O[C@H]1CN(C)S(=O)(=O)c1cn(C)cn1,0.0,x,x,x,x,x,x,x,x,
CCOC(=O)C1=C(C)NC(=O)NC1c1ccc(N2CCC(c3ccccc3)=N2)cc1 (stereo unspecified),0.1,x,22.2,53.3*,-0.2,54.9*,76.5*,87.2*,62.4*,
NC(=O)C1CCN(c2ccc3c(c2)S(=O)(=O)c2ccccc2C3=O)CC1,0.0,x,-2.0,30.8*,0.1,47.2*,38.2*,47.7*,67.0*,
O=C(O)c1ccc(/C=C/c2ccc3cccc(O)c3n2)cc1,0.0,9.1,19.9,x,0.1,-6.1,x,x,x,
CC1CCN(c2ccc3c(c2)S(=O)(=O)c2ccccc2C3=O)CC1,0.1,x,29.6,65.2*,0.5,58.4*,79.7*,87.5*,71.5*,
C=CCSc1nnc(C)c(/C=C/Nc2ccc(Cl)cc2)n1,0.8,x,-1.0,154.8*,0.1,50.8*,132.8*,128.8*,38.4*,
O=C(COC(=O)c1ccc(S(=O)(=O)N2CCCCC2)cc1)NC1CCCCC1,-0.2,1.5,-1.0,x,-0.2,0.8,x,x,x,
O=c1c2ccccc2c(/C=N/c2nnc(Cc3ccccc3)s2)c(O)n1-c1ccc(Cl)cn1,0.4,x,41.4*,25.1*,-0.4,86.4*,153.8*,146.2*,94.8*,
CCN(CC)C(=O)CSC(Nc1ccc(F)cc1)=C(C#N)C#N,0.0,x,15.2,39.7*,0.2,37.4*,40.5*,51.5*,62.0*,
COc1ccc(-c2ccc(-c3noc(-c4cccc(OC)c4)n3)c(OC)n2)cc1,x,3.9,7.6,0.8,0.2,-3.0,x,x,x,
C[C@H]1CN([C@@H](C)CO)S(=O)(=O)c2ccc(-c3cccnc3)cc2O[C@@H]1CN(C)C(=O)NC1CCCC1,-0.3,x,x,x,x,x,x,x,x,
O=C(Nc1ccc(F)cc1F)NC1CCCCCCC1,-0.1,7.5,1.9,x,0.3,1.7,x,x,x,
C[C@H]1COCn2nncc2CCCC(=O)N1,0.0,x,x,x,x,x,x,x,x,
